Data published in ChEMBL document CHEMBL4033608, “Benzophenone and Fimetarone Derivatives from the Coprophilous Fungus Delitschia confertaspora” (J Nat Prod, 2017).
The source made the active and inactive calls.

Columns and labels:
Escherichia coli = test: Antimicrobial activity against Escherichia coli at 100 ug/disc by standard disc dassay; assay type: functional
Bacillus subtilis = test: Antimicrobial activity against Bacillus subtilis at 100 ug/disc by standard disc dassay; assay type: functional
Staphylococcus aureus = test: Antimicrobial activity against Staphylococcus aureus at 100 ug/disc by standard disc dassay; assay type: functional
Candida albicans = test: Antimicrobial activity against Candida albicans at 100 ug/disc by standard disc dassay; assay type: functional
Cryptococcus neoformans = test: Antimicrobial activity against Cryptococcus neoformans at 100 ug/disc by standard disc dassay; assay type: functional
MDA-MB-231 = test: Cytotoxicity against human MDA-MB-231 cells assessed as reduction in cell viability up to 10 uM by Cell-Titer Glo assay; assay type: functional, cell-based
Outline: (§1)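 Viability read by CellTiter-Glo: reagent added 1:1 to the well medium, plates kept in foil and shaken 2 min at room temperature, paused 2 min, then shaken 2 min more, and luminescence measured. Compounds were tested at concentrations up to 10 μM. Sphaeropsidin A served as positive control and a DMSO blank as negative control.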

GLI56 = test: Cytotoxicity against human GLI56 cells assessed as reduction in cell viability up to 10 uM by Cell-Titer Glo assay; assay type: functional, cell-based; outline: as §1
D453 (Homo sapiens) = test: Cytotoxicity against human D453 cells assessed as reduction in cell viability up to 10 uM by Cell-Titer Glo assay

Measured: Activity

COC(=O)c1cc(OC)cc(O)c1C1=C2CC3(COc4cc(OC)cc(C(=O)OC)c4C3=O)C(=O)C(C(C)=O)=C2C=C(C)O1 (centres undefined)
inactive: Escherichia coli | Bacillus subtilis | Staphylococcus aureus | Candida albicans | Cryptococcus neoformans | MDA-MB-231 | GLI56 | D453 (Homo sapiens)

COC(=O)c1cc(OC)cc(O)c1C(=O)c1cc(C(C)=O)c(O)c(C(=O)c2c(O)cc(OC)cc2C(=O)OC)c1
inactive: Escherichia coli | Bacillus subtilis | Staphylococcus aureus | Candida albicans | Cryptococcus neoformans | MDA-MB-231 | GLI56 | D453 (Homo sapiens)

COC(=O)c1cc(OC)cc(O)c1C(=O)c1cc(C(C)=O)c2oc3cc(OC)cc(C(=O)OC)c3c(=O)c2c1
inactive: Escherichia coli | Bacillus subtilis | Staphylococcus aureus | Candida albicans | Cryptococcus neoformans | MDA-MB-231 | GLI56 | D453 (Homo sapiens)
